Experiments:
[1] = target: T1, Poly [ADP-ribose] polymerase 1 (Homo sapiens, UniProt P09874); assay: Inhibition of recombinant human PARP1 expressed in Escherichia coli BL21(DE3) using histone as substrate measured after 1 hr in presence of biotinylated NAD+ by ELISA
MX1 [2] = assay: Anti-tumor activity against human MX1 cells xenografted in BALB/c mouse assessed as tumor weight at 50 mg/kg, po administered once daily via gavage for 5 days measured after 11 days (reference value: 4.09 +/- 0.64 g); assay type: functional
Procedure, shortened: (§1)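 Female athymic BALB/c nude mice, 8–10 weeks old, implanted s.c. with 1×10^6 MX-1 cells in 0.1 mL PBS. Day 6: grouped at 6/group, tumors 100–300 mm³. Oral gavage once daily. TMZ 50 mg/kg/day for 5 days; single-agent test compound 50 mg/kg/day for 10 days; combinations both orally for 5 days. Body weight and tumor volume measured twice weekly; euthanized day 11.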

Mus musculus = assay: Toxicity in BALB/c mouse assessed as change in body weight at 50 mg/kg, po administered once daily via gavage for 5 days measured twice every week up to 11 days (reference value: 5.32 g); assay type: organism-based; details: in vivo; procedure, shortened: as §1
MX1 [3] = assay: Anti-tumor activity against human MX1 cells xenografted in BALB/c mouse assessed as tumor growth inhibition at 50 mg/kg, po administered once daily via gavage for 5 days measured after 11 days relative to control; assay type: functional; procedure, shortened: as §1
Homo sapiens = organism: Homo sapiens; assay: Selectivity ratio of IC50 for recombinant human PARP2 to IC50 for recombinant human PARP1
Procedure, shortened: (§2)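 Human recombinant PARP2 (and PARP1) expressed and purified, inhibition measured by ELISA, with AZD2281 as positive control. IC50 from concentration–response fitting.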

[4] = target: Poly [ADP-ribose] polymerase 2 (Homo sapiens, UniProt Q9UGN5); assay: Inhibition of recombinant human PARP2 expressed in Escherichia coli BL21(DE3) using histone as substrate measured after 1 hr in presence of biotinylated NAD+ by ELISA; procedure, shortened: as §2
[5] = target: T1, Poly [ADP-ribose] polymerase 1; assay: Inhibition of PARP1 in human MX1 cells assessed as potentiation of temozolomide-induced cytotoxicity at 10 uM after 72 hrs by MTT assay relative to temozolomide alone; assay type: cell-based
Procedure, shortened: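 MX-1 cells seeded at 2000/well and exposed for 72 h to TMZ (0–0.5 mmol/L) with or without PARP inhibitor fixed at 10 μmol/L. Survival read by MTT. PF50 = IC50 of TMZ alone / IC50 of TMZ + inhibitor.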

[6] = target: T1, Poly [ADP-ribose] polymerase 1; assay: Inhibition of recombinant human PARP1 expressed in Escherichia coli BL21(DE3) using sheared DNA as substrate measured after 1 hr in presence of NAD+

Chain of Poly [ADP-ribose] polymerase 2 (Q9UGN5 whole entry): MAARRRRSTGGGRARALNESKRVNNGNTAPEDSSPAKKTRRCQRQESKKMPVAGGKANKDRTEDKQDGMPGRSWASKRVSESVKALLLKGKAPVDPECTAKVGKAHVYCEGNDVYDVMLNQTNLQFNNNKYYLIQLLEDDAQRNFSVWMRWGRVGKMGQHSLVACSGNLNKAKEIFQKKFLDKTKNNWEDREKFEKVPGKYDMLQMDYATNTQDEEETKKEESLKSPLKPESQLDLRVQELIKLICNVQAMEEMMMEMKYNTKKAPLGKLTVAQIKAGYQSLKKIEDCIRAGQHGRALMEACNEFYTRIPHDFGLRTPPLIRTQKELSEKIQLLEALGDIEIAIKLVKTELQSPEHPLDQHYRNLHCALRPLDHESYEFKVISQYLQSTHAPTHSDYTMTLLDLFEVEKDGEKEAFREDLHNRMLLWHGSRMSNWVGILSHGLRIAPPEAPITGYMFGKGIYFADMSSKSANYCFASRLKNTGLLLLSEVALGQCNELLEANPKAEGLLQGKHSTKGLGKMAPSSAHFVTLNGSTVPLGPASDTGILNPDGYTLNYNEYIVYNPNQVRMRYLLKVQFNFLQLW
T1 sequence (P09874 whole entry): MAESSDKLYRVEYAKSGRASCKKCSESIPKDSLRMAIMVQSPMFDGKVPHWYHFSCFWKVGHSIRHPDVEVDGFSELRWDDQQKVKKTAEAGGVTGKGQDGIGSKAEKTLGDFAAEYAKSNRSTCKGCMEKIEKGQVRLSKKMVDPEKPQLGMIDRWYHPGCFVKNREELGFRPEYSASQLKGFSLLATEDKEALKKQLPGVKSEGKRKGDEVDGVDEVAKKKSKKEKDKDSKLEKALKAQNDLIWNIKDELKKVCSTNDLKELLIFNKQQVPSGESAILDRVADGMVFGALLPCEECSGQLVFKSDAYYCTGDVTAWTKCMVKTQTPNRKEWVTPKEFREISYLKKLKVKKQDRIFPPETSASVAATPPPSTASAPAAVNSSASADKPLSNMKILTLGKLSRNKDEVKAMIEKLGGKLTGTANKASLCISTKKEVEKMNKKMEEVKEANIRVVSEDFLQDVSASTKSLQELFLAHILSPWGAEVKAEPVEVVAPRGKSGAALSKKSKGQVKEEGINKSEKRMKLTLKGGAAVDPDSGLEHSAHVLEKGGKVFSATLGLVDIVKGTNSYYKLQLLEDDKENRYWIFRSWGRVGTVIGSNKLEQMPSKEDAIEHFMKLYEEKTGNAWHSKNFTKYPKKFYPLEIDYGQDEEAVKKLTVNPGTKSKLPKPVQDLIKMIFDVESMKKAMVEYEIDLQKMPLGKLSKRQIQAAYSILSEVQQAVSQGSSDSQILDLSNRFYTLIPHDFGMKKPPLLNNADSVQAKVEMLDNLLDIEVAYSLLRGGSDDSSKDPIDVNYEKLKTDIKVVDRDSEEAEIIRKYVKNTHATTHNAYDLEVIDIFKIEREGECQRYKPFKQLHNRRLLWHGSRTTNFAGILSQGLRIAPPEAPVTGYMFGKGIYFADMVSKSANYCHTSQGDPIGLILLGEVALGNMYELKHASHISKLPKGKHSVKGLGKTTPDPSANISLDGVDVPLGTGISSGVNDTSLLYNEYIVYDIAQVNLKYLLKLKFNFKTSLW

Work on CC(C)CCN1CCC(NC(=O)c2nc3c(C(N)=O)cccc3[nH]2)CC1 yielded an IC50 [1] of 111 nM.

Work on CC(C)(C)OC(=O)NC1CCN(C(=O)c2nc3c(C(N)=O)cccc3[nH]2)C1 (stereo not given) yielded an IC50 [1] of 857 nM.

Work on CCCN1CCC(NC(=O)c2nc3c(C(N)=O)cccc3[nH]2)CC1 yielded an IC50 [1] of 49 nM.

For CC(C)(C)OC(=O)NC1CCN(C(=O)c2nc3c(C(N)=O)cccc3[nH]2)CC1, the IC50 [1] was 968 nM.

Molecule NC(=O)c1cccc2[nH]c(C(=O)NC3CCN(C4CCNCC4)CC3)nc12 has an IC50 [1] of 316 nM.

With Cn1nnc2c(C(N)=O)ncn2c1=O [TEMOZOLOMIDE] the Activity (MX1 [2]) was 1.57 g, the Activity (Mus musculus) was 0.02 g and the T/C (MX1 [3]) was 38%. The inhibition in vivo at 50 mg/kg (MX1 [3]; Mus musculus, MX1, po, read-out: TGI) was 62%.

NC(=O)c1cccc2[nH]c(C(=O)N3CCC(NC4CCCCC4)CC3)nc12 gave an IC50 [1] of 70 nM.

NC(=O)c1cc(F)cc2[nH]c(C(=O)N3CCC(NC4CCCCC4)CC3)nc12 showed an IC50 [1] of 7.54 nM, a Ratio IC50 (Homo sapiens) of under 10 and an IC50 [4] of 34 nM. It also gave a PF50 [5] of 0.71.

CC(C)(C)OC(=O)N1CCC(N2CCC(NC(=O)c3nc4c(C(N)=O)cccc4[nH]3)CC2)CC1 gave an IC50 [1] of 868 nM.

In the case of CC(C)(C)OC(=O)N1CCC(NC2CCN(C(=O)c3nc4c(C(N)=O)cccc4[nH]3)C2)CC1 (stereo not given), the IC50 [1] is reported as 1190 nM.

Molecule CC(C)(C)OC(=O)N1CCN(C(=O)c2nc3c(C(N)=O)cccc3[nH]2)CC1 has an IC50 [1] of 152 nM.

Molecule CC(C)(C)CN1CCC(NC(=O)c2nc3c(C(N)=O)cccc3[nH]2)CC1 has an IC50 [1] of 41 nM.

For NC(=O)c1cccc2[nH]c(C(=O)NC3CN4CCC3CC4)nc12 (stereo not given), the IC50 [1] was over 100 nM.

Molecule NC(=O)c1cccc2[nH]c(C(=O)N3CCC(N)CC3)nc12 has an IC50 [1] of 29 nM, a Ratio IC50 (Homo sapiens) of under 10 and an IC50 [4] of 73 nM. The PF50 [5] was 1.99.

CC(C)(C)OC(=O)N1CCC(NC2CCN(C(=O)c3nc4c(C(N)=O)cccc4[nH]3)CC2)CC1 showed an IC50 [1] of 250 nM.

For NC(=O)c1cc(F)cc2[nH]c(C(=O)N3CCC(N)C3)nc12 (stereo not given), the IC50 [1] was 12 nM, the Ratio IC50 (Homo sapiens) was under 10 and the IC50 [4] was 19 nM. For the same molecule, the PF50 [5] was 1.07.

For NC(=O)c1cccc2[nH]c(C(=O)N3C[C@H]4CCCN[C@H]4C3)nc12, the IC50 [1] was 116 nM.

CCCNC1CCN(C(=O)c2nc3c(C(N)=O)cccc3[nH]2)C1 (stereo not given) showed an IC50 [1] of 79 nM, a Ratio IC50 (Homo sapiens) of under 10 and an IC50 [4] of 75 nM. It also gave a PF50 [5] of 1.54.

CC(C)CN1CCN(C(=O)c2nc3c(C(N)=O)cccc3[nH]2)CC1 showed an IC50 [1] of 81 nM.

Work on NC(=O)c1cccc2[nH]c(C(=O)NC3CCN(CC4CC4)CC3)nc12 yielded an IC50 [1] of 108 nM, a Ratio IC50 (Homo sapiens) of under 10 and an IC50 [4] of 130 nM. For the same molecule, the PF50 [5] was 3.53.

For CC(C)(C)OC(=O)NC1CCN(C(=O)c2nc3c(C(N)=O)cc(F)cc3[nH]2)C1 (stereo not given), the IC50 [1] was over 100 nM.

NC(=O)c1cccc2[nH]c(C(=O)NC3CCN(C4CCCCC4)C3)nc12 (stereo not given) was tested, and the IC50 [6] was over 1000 nM.

With CCC(CC)N1CCN(C(=O)c2nc3c(C(N)=O)cc(F)cc3[nH]2)CC1=O the IC50 [1] was 88 nM.

In the case of NC(=O)c1cccc2[nH]c(C(=O)NC3CCCNC3)nc12 (stereo not given), the IC50 [6] is reported as 199 nM.

Molecule NC(=O)c1cc(F)cc2[nH]c(C(=O)N3CCC(NC4CCCCC4)C3)nc12 (stereo not given) has an IC50 [1] of 37 nM, a Ratio IC50 (Homo sapiens) of under 10 and an IC50 [4] of 38 nM. The PF50 [5] was 1.71.

Work on NC(=O)c1cccc2[nH]c(C(=O)NC3CCCN(C4CCCCC4)C3)nc12 (stereo not given) yielded an IC50 [6] of 382 nM.

CCC(=O)NC1CCN(C(=O)c2nc3c(C(N)=O)cccc3[nH]2)C1 (stereo not given) showed an IC50 [1] of 83 nM.

CC(C)CCN1CCCC(NC(=O)c2nc3c(C(N)=O)cccc3[nH]2)C1 (stereo not given) gave an IC50 [6] of 708 nM.

CCN1CCC(NC(=O)c2nc3c(C(N)=O)cccc3[nH]2)CC1 showed an IC50 [1] of 40 nM.

From ChEMBL document CHEMBL4028811, “Discovery of 2-substituted 1H-benzo[d]immidazole-4-carboxamide derivatives as novel poly(ADP-ribose)polymerase-1 inhibitors with in vivo anti-tumor activity” (Eur J Med Chem, 2017)
